Source: ChEMBL document CHEMBL4011645, “New Inhibitor Targeting Signal Transducer and Activator of Transcription 5 (STAT5) Signaling in Myeloid Leukemias” (J Med Chem, 2017)
Activity calls are given as the source filed them. The calls are words filed in the database; no cut-off is given here.

Key:
KU812 cell line [1] = assay: Antiproliferative activity against human KU812 cells at 10 uM after 72 hrs by trypan blue assay; format: functional, cell-based
How it was run: (§1)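 Screen at a single 10 μM, DMSO as vehicle control, growth followed at 24, 48 and 72 h. Readouts: MTT (0.2×10^5 cells/well in X-Vivo, 4 h MTT, SDS/HCl lysis, OD 570 nm) and trypan blue exclusion counts of living cells. n = 3 in triplicates, mean ± SEM.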

KU812 cell line [2] = assay: Antiproliferative activity against human KU812 cells at 10 uM up to 72 hrs by MTT assay; format: functional, cell-based; how it was run: as §1
K562 [3] = assay: Antiproliferative activity against human K562 cells at 10 uM after 72 hrs by MTT assay; format: functional, cell-based; how it was run: as §1
K562 [4] = assay: Antiproliferative activity against human K562 cells at 10 uM after 72 hrs by trypan blue assay; format: functional, cell-based; how it was run: as §1
K562 [5] = assay: Antiproliferative activity against human K562 cells after 48 hrs by MTT assay; format: functional, cell-based; conditions: K562, 48 h
How it was run: (§2)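 K562 or KU812 cells (RPMI/10% FBS, 37 °C, 5% CO2) exposed to 100 nM–50 μM for 48 h. 0.2×10^5 cells per well in phenol-red-free X-Vivo, MTT 4 h, lysis overnight in 10% SDS/0.003% HCl, absorbance at 570 nm. EC50 fitted; n = 3 in triplicates, mean ± SEM.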

KU812 cell line [6] = assay: Antiproliferative activity against human KU812 cells after 48 hrs by MTT assay; format: functional, cell-based; conditions: KU812, 48 h; how it was run: as §2
KU812 cell line [7] = assay: Induction of apoptosis in human KU812 cells at 10 uM after 48 hrs by FITC-Annexin V and 7-amino-actinomycin D staining-based flow cytometry method; format: functional, cell-based
How it was run: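 After 48 h culture with 10 μM or DMSO, 10^6 cells stained with FITC-Annexin V and 7-AAD for 15 min at 4 °C. Percentage of apoptotic cells measured by flow cytometry; n = 3 in triplicates, mean ± SEM.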

K562 [8] = assay: Antiproliferative activity against human K562 cells at 10 uM after 48 hrs by trypan blue assay; format: functional, cell-based; how it was run: as §1
KU812 cell line [9] = assay: Antiproliferative activity against human KU812 cells at 10 uM after 24 hrs by trypan blue assay; format: functional, cell-based; how it was run: as §1
K562 [10] = assay: Antiproliferative activity against human K562 cells at 10 uM after 48 hrs by MTT assay; format: functional, cell-based; how it was run: as §1
KU812 cell line [11] = assay: Antiproliferative activity against human KU812 cells at 10 uM after 24 hrs by MTT assay; format: functional, cell-based; how it was run: as §1
KU812 cell line [12] = assay: Antiproliferative activity against human KU812 cells at 10 uM after 48 hrs by MTT assay; format: functional, cell-based; how it was run: as §1
KU812 cell line [13] = assay: Antiproliferative activity against human KU812 cells at 10 uM after 48 hrs by trypan blue assay; format: functional, cell-based; how it was run: as §1
[14] = target: T1, Signal transducer and activator of transcription 5A (Homo sapiens) (UniProt P42229); assay: Inhibition of STAT5 phosphorylation in human KU812 cells at 10 uM after 72 hrs by Western blot method; format: cell-based
T1 sequence (whole entry): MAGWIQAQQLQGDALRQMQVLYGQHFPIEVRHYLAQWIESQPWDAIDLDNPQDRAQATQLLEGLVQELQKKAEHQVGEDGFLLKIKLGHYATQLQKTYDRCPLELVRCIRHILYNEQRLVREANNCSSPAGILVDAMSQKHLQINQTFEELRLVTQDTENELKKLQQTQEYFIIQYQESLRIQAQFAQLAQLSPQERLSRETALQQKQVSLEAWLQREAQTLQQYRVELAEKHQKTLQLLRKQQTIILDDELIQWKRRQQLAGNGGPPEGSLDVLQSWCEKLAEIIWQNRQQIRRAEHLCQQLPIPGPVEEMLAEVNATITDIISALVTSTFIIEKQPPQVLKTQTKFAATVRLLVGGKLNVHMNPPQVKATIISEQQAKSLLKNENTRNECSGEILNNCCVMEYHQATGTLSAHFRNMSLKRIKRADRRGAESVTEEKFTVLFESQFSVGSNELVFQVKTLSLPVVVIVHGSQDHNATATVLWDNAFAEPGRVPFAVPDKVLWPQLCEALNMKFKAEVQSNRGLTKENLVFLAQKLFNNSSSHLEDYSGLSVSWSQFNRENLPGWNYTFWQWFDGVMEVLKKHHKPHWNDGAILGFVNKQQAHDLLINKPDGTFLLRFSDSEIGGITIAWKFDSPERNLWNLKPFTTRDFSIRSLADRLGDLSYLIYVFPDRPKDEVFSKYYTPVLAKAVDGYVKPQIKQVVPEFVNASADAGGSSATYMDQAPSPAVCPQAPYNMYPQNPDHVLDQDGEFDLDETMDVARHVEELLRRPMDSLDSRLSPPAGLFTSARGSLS
How it was run: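 Western blot of KU812 cells 72 h after exposure to 10 µM. Lysates in 2x Laemmli buffer were run on SDS-PAGE and transferred to nitrocellulose. Blots were probed with P-Y694/699-STAT5 and STAT5 antibodies and detected by ECL.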

K562 [15] = assay: Antiproliferative activity against human K562 cells at 10 uM after 24 hrs by trypan blue assay; format: functional, cell-based; how it was run: as §1
K562 [16] = assay: Antiproliferative activity against human K562 cells at 10 uM after 24 hrs by MTT assay; format: functional, cell-based; how it was run: as §1

Compound | Activity (KU812 cell line [1]) | Activity (KU812 cell line [2]) | Activity (K562 [3]) | Activity (K562 [4]) | EC50 (K562 [5]) [µM] | EC50 (KU812 cell line [6]) [µM] | also measured
CCOC(=O)Cn1ccc2cc(OCCN3CCC(C)(C)c4ccccc43)ccc21 | inactive | inactive | inactive | inactive |  |  | 
CC1(C)CCN(CCOc2ccc3[nH]ccc3c2)c2ccc(-c3ccc(Cl)nc3)cc21 | Active |  |  |  | 13 | 5.41 | Activity (KU812 cell line [7]): Active
CC1(C)CCN(CCOc2ccc3[nH]ccc3c2)c2ccc(-c3ccccn3)cc21 | inactive | inactive | inactive | inactive |  |  | 
CC1(C)CCN(CCOc2ccc3[nH]ccc3c2)c2ccc(C(=O)C3CCCCC3)cc21 |  |  | inactive | inactive |  |  | Activity (K562 [8]): Active; Activity (KU812 cell line [9]): Active; Activity (K562 [10]): Active; Activity (KU812 cell line [11]): Active; Activity (KU812 cell line [12]): inactive; Activity (KU812 cell line [13]): inactive
Cn1ccc2cc(OCCN3CCC(C)(C)c4ccccc43)ccc21 | inactive | inactive | inactive | inactive |  |  | 
CC1(C)CCN(CCOc2ccc3[nH]ccc3c2)c2ccc(-c3cccc([N+](=O)[O-])c3)cc21 | inactive | inactive | inactive | inactive |  |  | 
CC1(C)CCN(CCOc2ccc3[nH]ccc3c2)c2ccc(-c3ccncc3)cc21 | Active |  |  | Active | 22.7 | 9.38 | Activity (KU812 cell line [7]): Active
CC1(C)CCN(CCOc2ccc3c(ccn3CC(=O)O)c2)c2ccc(C(=O)C3CCCCC3)cc21 |  |  |  |  |  | 197 | inhibition [14]: Active
CC1(C)CCN(CCOc2ccc3[nH]ccc3c2)c2ccc(Br)cc21 |  |  |  |  | 15.6 | 7.59 | 
CC1(C)CCN(CCOc2ccc3c(ccn3CC(=O)O)c2)c2ccccc21 |  |  |  |  |  |  | Activity (K562 [8]): inactive; Activity (K562 [10]): inactive; Activity (KU812 cell line [12]): inactive; Activity (KU812 cell line [13]): inactive
CC1(C)CCN(CCOc2ccc3[nH]ccc3c2)c2ccccc21 |  |  |  |  | 78.1 | 14.6 | Activity (KU812 cell line [9]): Active; Activity (K562 [15]): Active; Activity (KU812 cell line [11]): Active; Activity (K562 [16]): Active
